Measurements as given in ChEMBL document CHEMBL5325460, “Versatile anti-infective properties of pyrido- and dihydropyrido[2,3-d]pyrimidine-based compounds” (Bioorg Med Chem, 2023).
pIC50: −log10 of the molar value.

Columns and labels:
[1] = Cytotoxicity against African green monkey Vero cells assessed as reduction in cell viability measured after 3 days by MTT assay; format: toxicity, cell-based; details: chlorocebus sabaeus, time 3 day
How it was run: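 Vero cells held 3 days with graded doses in RPMI 1640 with 5% FBS. Viability read by MTT colorimetry at 540 nm. CC50 from concentration–response curves against untreated controls; means of at least three independent experiments.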

Toxoplasma gondii = assay: Antiparasitic activity against Toxoplasma gondii RH tachyzoites infected in African green monkey Vero cells assessed as parasitic growth inhibition incubated for 72 hrs by inverted microscopic analysis; format: functional, organism-based
How it was run: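 RH-strain tachyzoites grown on Vero host cells in RPMI 1640 with 10% FBS and exposed to a range of concentrations, with atovaquone as positive control. Infected cells counted under an inverted microscope; inhibition % = (1 − infected treated / infected control) × 100. IC50 from concentration–response curves at 72 h; means of at least three independent experiments.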

Leishmania major [2] = assay: Antileishmanial activity against Leishmania major promastigotes assessed as parasite growth inhibition measured after 72 hrs by MTT based ELISA reader analysis
[3] = Selectivity index, ratio of CC50 for cytotoxicity against African green monkey Vero cells to IC50 for antiparasitic activity against Toxoplasma gondii RH tachyzoites infected in African monkey Vero cells; format: toxicity, cell-based; details: read-out: Ratio CC50/IC50
How it was run: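 SI = Vero CC50 (3-day MTT, 540 nm read) divided by T. gondii RH IC50 (Vero host cells, microscopic count of infected cells); both values from concentration–response curves at 72 h.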

[4] = biological target: Human immunodeficiency virus type 1 reverse transcriptase (Human immunodeficiency virus 1, UniProt Q72547); assay: Inhibition of wild type HIV-1 reverse transcriptase RNase-associated RNase H activity using RNA/DNA template-primer as substrate
How it was run: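 RNase H activity of wild-type RT, run independently of RDDP, with RDS1759 as positive control. Assays in triplicate; IC50 reported ± error.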

Leishmania major [5] = assay: Antileishmanial activity against Leishmania major amastigotes infected in mouse macrophages assessed as parasite growth inhibition measured after 72 hrs by MTT based ELISA reader analysis; format: functional, organism-based; details: Macrophage
How it was run: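 L. major promastigotes from a patient isolate; amastigotes from infected BALB/c mice, grown inside mouse macrophages. Viable parasites read by MTT absorbance at 570 nm.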

Row | pIC50 [4] | SMILES | CC50 at 72 h [1] | pIC50 (Toxoplasma gondii) | pIC50 (Leishmania major [2]) | selectivity ratio [3] | pIC50 (Leishmania major [5])
1 | < 4.00 | COc1ccc(C2C3=C(Nc4[nH]c(=O)[nH]c(=O)c42)c2ccccc2C3=O)cc1O (stereo not drawn) | 8.99 µM | 4.94 | < 4.49 | 0.79 | 4.67
2 |  | COc1cc(C2C3=C(Nc4[nH]c(=O)[nH]c(=O)c42)c2ccccc2C3=O)cc(I)c1OC (stereo not drawn) | 0.42 µM | 6.33 | < 4.63 | 0.89 | 4.85
3 | 5.06 | CCOC(=O)C(=O)CC(=O)/C=C/c1cccn1Cc1ccccc1Cl |  |  |  |  | 
4 |  | COc1cc(C2C3=C(Nc4[nH]c(=O)[nH]c(=O)c42)c2ccccc2C3=O)cc(Br)c1OC (stereo not drawn) | 0.5 µM | 6.14 | < 4.59 | 0.69 | 4.79
5 | < 4.00 | O=C1C2=C(Nc3[nH]c(=O)[nH]c(=O)c3C2c2ccc(O)cc2)c2ccccc21 (stereo not drawn) | 3.95 µM | 4.70 | < 4.46 | 0.2 | 4.66
6 |  | COc1ccc(-c2c3c(nc4[nH]c(=O)[nH]c(=O)c24)-c2ccccc2C3=O)cc1OC | 0.87 µM | 5.95 | 4.53 | 0.78 | 5.17
7 | 4.67 | COc1cc(C2C3=C(Nc4[nH]c(=O)[nH]c(=O)c42)c2ccccc2C3=O)cc(OC)c1OC (stereo not drawn) | 2.1 µM | 5.56 | < 4.54 | 0.76 | 4.67
8 |  | COc1cc(C2C3=C(Nc4[nH]c(=O)[nH]c(=O)c42)c2ccccc2C3=O)cc(Cl)c1OC (stereo not drawn) | 0.3 µM | 6.39 | < 4.54 | 0.73 | 5.21
9 |  | O=C1C(O)=C([C@H]2CC[C@H](c3ccc(Cl)cc3)CC2)C(=O)c2ccccc21 [ATOVAQUONE] | 9.5 µM | 7.15 |  | 136 | 
10 |  | O=C1C2=C(Nc3[nH]c(=O)[nH]c(=O)c3C2c2cccc(Br)c2)c2ccccc21 (stereo not drawn) | 16.1 µM | 4.94 | 4.94 | 1.42 | 4.44
11 | 4.69 | COc1ccc(C2C3=C(Nc4[nH]c(=O)[nH]c(=O)c42)c2ccccc2C3=O)cc1OC (stereo not drawn) | 8.03 µM | 5.14 | < 4.51 | 1.1 | 5.16
12 | < 4.00 | COc1cc(C2C3=C(Nc4[nH]c(=O)[nH]c(=O)c42)c2ccccc2C3=O)ccc1O (stereo not drawn) | 6.16 µM | 5.08 | 4.45 | 0.74 | 4.67
13 |  | COc1ccc(C2C3=C(Nc4[nH]c(=O)[nH]c(=O)c42)c2ccccc2C3=O)cc1F (stereo not drawn) | 7.16 µM | 5.01 | 5.15 | 0.74 | 4.77
14 |  | COc1ccc(C2C3=C(Nc4[nH]c(=O)[nH]c(=O)c42)c2ccccc2C3=O)cc1Br (stereo not drawn) | 1.73 µM | 5.74 | < 4.56 | 0.96 | 5.72
15 | 4.03 | O=C1C2=C(Nc3[nH]c(=O)[nH]c(=O)c3C2c2cccc(O)c2)c2ccccc21 (stereo not drawn) | 9.46 µM | 4.63 | < 4.46 | 0.4 | 4.57
16 |  | C[C@@H]1[C@H](O)[C@@H](C)/C=C/C=C/C=C/C=C/C=C/C=C/C=C/[C@H](O[C@@H]2O[C@H](C)[C@@H](O)[C@H](N)[C@@H]2O)C[C@@H]2O[C@](O)(C[C@@H](O)C[C@@H](O)[C@H](O)CC[C@@H](O)C[C@@H](O)CC(=O)O[C@H]1C)C[C@H](O)[C@H]2C(=O)O [AMPHOTERICIN B] |  |  | 6.08 |  | 
17 |  | COc1cc(-c2c3c(nc4[nH]c(=O)[nH]c(=O)c24)-c2ccccc2C3=O)cc(Br)c1OC | 2.31 µM | 5.73 | 4.59 | 1.24 | 4.79
18 |  | COc1ccc(-c2c3c(nc4[nH]c(=O)[nH]c(=O)c24)-c2ccccc2C3=O)cc1F | 4.11 µM | 5.03 | 5.18 | 0.44 | 4.80
19 | 4.77 | COc1cc(C2C3=C(Nc4[nH]c(=O)[nH]c(=O)c42)c2ccccc2C3=O)cc(OC)c1O (stereo not drawn) | 6.08 µM | 4.96 | 4.50 | 0.55 | 4.67
20 |  | COc1cc(-c2c3c(nc4[nH]c(=O)[nH]c(=O)c24)-c2ccccc2C3=O)cc(Cl)c1OC | 0.85 µM | 6.16 | 4.55 | 1.23 | 4.73
21 |  | COc1cc(-c2c3c(nc4[nH]c(=O)[nH]c(=O)c24)-c2ccccc2C3=O)cc(I)c1OC | 2.22 µM | 5.61 | 4.64 | 0.9 | 4.81
22 |  | COc1ccc(-c2c3c(nc4[nH]c(=O)[nH]c(=O)c24)-c2ccccc2C3=O)cc1Br | 9.55 µM | 4.93 | 4.60 | 0.91 | 4.45
23 | 4.95 | O=C1C2=C(Nc3[nH]c(=O)[nH]c(=O)c3C2c2ccc(O)c(O)c2)c2ccccc21 (stereo not drawn) | 7.03 µM | 5.00 | < 4.48 | 0.7 | < 4.48
24 |  | COc1ccc(C2C3=C(Nc4[nH]c(=O)[nH]c(=O)c42)c2ccccc2C3=O)cc1C (stereo not drawn) | 2.89 µM | 5.01 | < 4.49 | 0.3 | 4.65
25 |  | COc1cc(-c2c3c(nc4[nH]c(=O)[nH]c(=O)c24)-c2ccccc2C3=O)cc(OC)c1OC | 2.02 µM | 5.68 | < 4.54 | 0.97 | 5.24
